Screening results from PubChem.
The list is not random: actives were taken first. Their share in the collection is about 2.4%.
SUMO1 PPI mod – SUMO1-SIM interaction modulation; 360,000 tested, 0.33% active; SUMO1 binding to a labelled peptide, TR-FRET, 1 h; inhibition, % at 20 µM; in the data active means inhibition above about 37%
Target sequence (P63165 whole entry, looked up): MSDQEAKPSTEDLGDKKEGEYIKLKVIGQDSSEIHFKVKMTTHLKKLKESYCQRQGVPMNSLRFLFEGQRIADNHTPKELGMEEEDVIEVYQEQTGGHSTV
DNMT1 block – inhibitors of human DNMT1; P26358; DNMT1 molecular beacon, Hinp1I cleavage, fluorescence; inhibition (reported as % activation of signal), % at 10 µM; 360,000 tested, 0.83% active; AID 588458; in the data active means inhibition above about 50%
NadD inh – blocks S. aureus nicotinate mononucleotide adenylyltransferase; purified NadD enzyme, colorimetric absorbance read-out; inhibition, % at 20 µM; 360,000 tested, 0.78% active; AID 602399; in the data active means inhibition above about 26%
Scp1 inh – inhibitors of human Scp-1 phosphatase; Recombinant Scp1, phosphopeptide, malachite green phosphate absorbance; inhibition, % at 20 µM; 340,000 tested, 0.88% active;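 active means inhibition above about 50% at 20 µM, limit read from the data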;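 further: plate controls were DMSO wells with enzyme for no effect and wells lacking enzyme for full effect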
Target sequence (Q9GZU7 76-261 limits assumed): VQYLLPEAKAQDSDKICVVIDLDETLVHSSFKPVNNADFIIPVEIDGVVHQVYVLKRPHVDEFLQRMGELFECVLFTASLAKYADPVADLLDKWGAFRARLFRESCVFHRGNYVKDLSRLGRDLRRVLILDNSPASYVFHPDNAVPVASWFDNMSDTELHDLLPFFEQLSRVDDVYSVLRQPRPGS
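assay system = SCP-1 phosphatase catalytic domain, residues 76-261 | buffer or medium = 50 mM Tris acetate pH 5.5, 0.005% Tween-20, 10 mM MgCl2 | incubation = enzyme reaction 45 min at room temperature, colour 5 min, stabilisation 30 min | signal = Phosphate-binding colour reagent, absorbance read at 630 nm | measure = % inhibition at 20 µM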
STEP inh – inhibitors of human striatal-enriched phosphatase STEP; inhibition, % at 20 µM; P54829; recombinant STEP, OMFP fluorogenic substrate, fluorescence; 360,000 tested, 0.25% active;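 active means inhibition at 20 µM, scaled per plate between control wells, above about 37%, limit read from the data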;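 further: 0% = DMSO with enzyme and substrate and 100% = substrate only without enzyme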
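Material: STEP (striatal-enriched tyrosine phosphatase) enzyme, cell-free | Medium: 50 mM Bis-Tris pH 6.0 with 2.5 mM DTT and 0.005% Tween 20 | Read-out: Percent inhibition scaled to no-enzyme and uninhibited-enzyme controls, plate-pattern corrected | Signal: Fluorescence read at 480 nm ex / 540 nm em | Times: 20 min reaction, room temperature, in the dark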
LMPTP block – blocks human LMPTP phosphatase; recombinant LMPTP-A, OMFP fluorogenic substrate, fluorescence intensity; P24666; inhibition, % at 20 µM; 360,000 tested, 0.22% active; AID 651560;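 active means compounds that cut the enzyme signal by at least half of the control window in the single-dose screen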;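 further: plate controls were DMSO wells with enzyme plus substrate for no effect and substrate without enzyme for full effect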
Target sequence (P24666 whole entry, looked up): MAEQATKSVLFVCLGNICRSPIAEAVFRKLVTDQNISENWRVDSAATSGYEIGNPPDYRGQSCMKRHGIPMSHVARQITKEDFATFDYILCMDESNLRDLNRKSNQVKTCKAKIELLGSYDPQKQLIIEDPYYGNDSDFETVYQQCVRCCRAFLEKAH
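Test system – LMPTP-A phosphatase enzyme · Quantity – 0.625 nM LMPTP-A final · Reagent – OMFP substrate, 400 µM final · Dosing – one test concentration per compound, 20 µM, with 3% DMSO overall · Timing – 50 min enzyme reaction at room temperature, protected from light · Detection – fluorescence intensity · Controls – substrate-only low control, DMSO enzyme-plus-substrate high control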
Scp1 confirm – confirmation of human Scp-1 phosphatase inhibitors; 2,500 tested, 61% active; recombinant SCP-1 catalytic domain, phosphate release, malachite green absorbance; shares compounds with Scp1 inh; inhibition, % at 20 µM;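 further: plate controls were DMSO with enzyme for no effect and buffer wells lacking enzyme for full effect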
MG interference – interferes with malachite green readout, flagging false Scp-1 hits; apparent inhibition (interference), % at 20 µM; Colorimetric interference counterscreen, malachite green absorbance 630 nm; AID 540313; shares compounds with Scp1 inh; 2,500 tested, under 10 active;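 further: compounds added after enzyme reaction finished so only phosphate colour detection is probed; plate controls were DMSO wells with completed Scp-1 reaction for no effect and substrate wells lacking enzyme for full effect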
Scp1 DSF – Scp-1 (human) binding by thermal shift; shares compounds with Scp1 inh; Recombinant SCP1, Sypro Orange thermal shift Tm; thermal shift relative to vanadate control, % at 40 µM; 1,500 tested, 25% active; AID 540329;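 active means substances whose mean melting-temperature shift, as a percentage of the reference inhibitor's shift, reaches about 5.3%, limit read from the data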;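 further: 0% = Tm of DMSO wells and 100% = Tm with sodium orthovanadate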
DNMT1 interf DR – counter-screen for DNMT1 inhibitors: spectral interference, dose response; shares compounds with DNMT1 block; molecular beacon fluorescence; IC50, µM; 200 tested, under 10 active; call rule not given here
DNMT1 confirm – DNMT1 inhibition confirmation, single concentration. 2,300 tested, 8% active. shares compounds with DNMT1 block. inhibition, % at 10 µM. DNMT1 molecular beacon HinP1I cleavage, fluorescence;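 active means average inhibition of at least 30% in the single-concentration confirmation test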
Beacon interf – counter-screen for DNMT1 inhibitors: spectral interference | DNMT1 molecular beacon spectral interference counterscreen, fluorescence 485/520 | shares compounds with DNMT1 block | activation (fluorescence interference), % at 10 µM | 2,300 tested, 1% active;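 active means activation of at least 30% at 10 µM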;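 further: DNMT1 catalytic domain with a HinP1I cleavage step and a FAM/dabcyl DNA beacon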
The depositor's hits bear a star; nt = no result shown.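 How the source made its calls, unless noted: active means inhibition of at least 30% at 20 µM; inactive means the rest.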

SMILES	SUMO1 PPI mod	DNMT1 block	NadD inh	Scp1 inh	STEP inh	LMPTP block	Scp1 confirm	MG interference	Scp1 DSF	DNMT1 interf DR	DNMT1 confirm	Beacon interf
C=C(C)C(=O)Nc1cccc(C2=NOC3(C2)C[C@@H](C(N)=O)N(C(=O)C2(C)CC2)C3)c1 (stereo partly specified)	91*	106*	-7	75*	13	0	60*	-16	-5	>99	103*	4
CC(=O)C1=C(O)C(=O)N(c2ccc(O)cc2)C1c1cccc([N+](=O)[O-])c1 (stereo unspecified)	-12	7	-1	-1	-4	-1	nt	nt	nt	nt	nt	nt
CC1(C(=O)N2Cc3ccccc3C2)CCN1C(=O)C1(c2ccccc2)CC1 (stereo unspecified)	4	1	-1	nt	-1	-1	nt	nt	nt	nt	nt	nt
CCOc1ccc(C(=O)CCC(=O)Nc2cc(C)ccn2)cc1	11	-1	5	2	-2	1	nt	nt	nt	nt	nt	nt
C=C(C)C(=O)Nc1cccc(C2=NOC3(C2)C[C@@H](C(N)=O)N(C(=O)C(=C)C)C3)c1 (stereo partly specified)	63*	103*	-7	70*	3	-1	62*	-9	-11	>99	60*	3
COc1cc(NC(C)=O)ccc1-c1cc2ccccc2oc1=O	-16	-10	0	-6	-1	0	nt	nt	nt	nt	nt	nt
CC(=O)N1CCN(C2c3cccc4cccc(c34)C2NS(=O)(=O)c2ccccc2)CC1 (stereo unspecified)	-7	-1	-1	0	1	0	nt	nt	nt	nt	nt	nt
CCN(CC)S(=O)(=O)c1ccc(/C=C/C(=O)OCC(=O)NCc2ccco2)cc1	-17	64*	8	71*	7	10	79*	2	4	nt	4	6
C=C(C)C(=O)Nc1cccc(C2=NOC3(C2)C[C@H](C(N)=O)N(C(=O)COc2ccc(Cl)cc2)C3)c1 (stereo partly specified)	104*	98*	-8	72*	5	1	75*	2	-8	>99	64*	-2
CC(Cl)C(=O)NNC(=O)CNS(=O)(=O)c1ccccc1 (stereo unspecified)	2	1	-3	-21	-1	-1	nt	nt	nt	nt	nt	nt
CN1CCC[C@H]1c1cccnc1	5	0	-1	27	-1	0	nt	nt	nt	nt	nt	nt
CCOC(=O)C(C)N1C(=O)S/C(=C\c2ccc(-c3ccccc3C(=O)O)o2)C1=O (stereo unspecified)	46*	100*	-1	52*	26	6	53*	-12	11*	>99	45*	-3
Cc1cc(C)c2c(c1)C1C=CCC1C(c1ccc(S(=O)(=O)N3CCOCC3)cc1)N2 (stereo unspecified)	-4	-15	12	-4	0	-1	nt	nt	nt	nt	nt	nt
O=C(O)c1ccccc1-c1ccccc1C(=O)Nc1ccc(-c2nc3cc(Cl)ccc3o2)cc1	26	-3	3	-3	0	1	nt	nt	nt	nt	nt	nt
